Key:
CHO cells [1] = assay: Radiation-induced intracellular ROS level; assay type: cell-based, Chinese Hamster; conditions: 10 μM for 2 h, 2 Gy, 30 min postirradiation
Method in brief: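 CHO cells were pretreated with 10 μM test compound for 2 h and then γ-irradiated. At 30 min postirradiation, 1 × 10⁴ cells were loaded with DCFDA (5 μM) for 30 min at 37 °C. DCF fluorescence was read on a plate reader (excitation 488 nm, emission 530 nm).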

CHO cells [2] = assay: Single-cell alkaline gel electrophoresis; assay type: cell-based, Chinese Hamster; conditions: 10 μM for 2 h, 4 Gy, 0 to 60 min
Method in brief: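 CHO cells pretreated with 10 μM test compound for 2 h were washed, then irradiated at 4 Gy (⁶⁰Co, 1 Gy/min) in serum-free medium, with 10% FBS re-added afterwards. At 0, 30 and 60 min, about 15 000 cells in 0.8% low-melting agarose were lysed, electrophoresed under alkaline conditions and stained with SYBR Green II. Tail length and olive tail moment were measured in about 50 cells per slide. Mean ± SEM, n = 3.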

[3] = test system: γ-glutamyl-cysteine ligase (γ-GCL); assay: mRNA expression of γ-GCL by RT-PCR in MCF7 cells; assay type: cell-based, human; conditions: MCF7, 25 μM, 48 h
Method in brief: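 MCF7 cells were exposed to 25 μM test compound for 48 h. Total RNA was extracted with TRI reagent, and about 2 μg was reverse-transcribed. SYBR Green real-time PCR used γ-GCL-specific primers. CT values were normalised to β-actin and expression expressed relative to control. Mean ± SEM, n = 3.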

CHO cells [4] = assay: Radiation-induced micronuclei assay and NDI in CHO cells; assay type: cell-based, Chinese Hamster; conditions: 4 Gy; for reduction in radiation-induced micronuclei formation: pretreatment 2 h, 18 h postirradiation
Method in brief: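 CHO cells were pretreated with test compound (2.5–10 μM; 10 μM for NDI) for 2 h, washed with PBS and placed in serum-free medium. They were given 4 Gy ⁶⁰Co γ-rays at 1 Gy/min, then returned to 10% FBS. Cytochalasin B (4 μg/mL) was present for 18 h, and cells were stained with acridine orange. Micronuclei were scored in 500 binucleated cells. NDI was calculated from counts of mono- to tetranucleated cells among ≥500 viable cells.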

[5] = target: T1, thioredoxin reductase (TrxR) (Homo sapiens, UniProt Q16881); assay: TrxR activity level in MCF7 cells; assay type: cell-based; conditions: MCF7, 25 μM, 48 h
T1 sequence (Q16881 151-649 limits assumed): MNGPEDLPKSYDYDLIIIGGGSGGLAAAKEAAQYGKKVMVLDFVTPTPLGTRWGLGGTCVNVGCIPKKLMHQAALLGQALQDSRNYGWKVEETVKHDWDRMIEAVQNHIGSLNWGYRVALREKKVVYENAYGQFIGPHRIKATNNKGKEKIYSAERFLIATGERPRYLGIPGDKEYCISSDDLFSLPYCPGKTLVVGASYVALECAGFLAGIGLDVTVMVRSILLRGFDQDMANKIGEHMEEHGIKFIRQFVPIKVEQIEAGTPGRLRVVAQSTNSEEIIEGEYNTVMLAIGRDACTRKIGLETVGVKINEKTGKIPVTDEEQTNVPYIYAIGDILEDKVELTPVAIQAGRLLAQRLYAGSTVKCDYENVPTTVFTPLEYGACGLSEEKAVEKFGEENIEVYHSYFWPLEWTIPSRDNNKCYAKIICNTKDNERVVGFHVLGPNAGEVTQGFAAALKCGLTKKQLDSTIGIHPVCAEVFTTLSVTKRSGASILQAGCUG
Method in brief: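 MCF7 lysates were prepared in CelLytic M with protease inhibitors after 48 h exposure to 25 μM test compound (0.1% DMSO). Thioredoxin reductase activity in about 100 μg protein was measured with a commercial kit; protein was measured by Bradford. Mean ± SEM, n = 3, versus DMSO control.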

cells = assay: Toxicity in cells; assay type: cell-based; conditions: up to a concentration of 10 μM
Method in brief: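 Cells were seeded at about 2 × 10³ per well and allowed to attach for 12 h. Lines were CHO, A549 and MCF7 in DMEM with 10% FBS, or fresh BALB/c mouse splenic lymphocytes in RPMI-1640. Cells were then exposed to test compound (5–100 μM, 0.1% DMSO) for 48 h. MTT was read at 570 nm, with % cytotoxicity taken versus control. Mean ± SEM, n = 3.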

A549 cells = assay: MTT cytotoxicity assay, A549; assay type: cell-based, human; conditions: read-out: IC50 (half maximal concentration to inhibit proliferation by 50%), 48 h
Method in brief: (§1)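 Cells kept in DMEM with 10% FBS and penicillin/streptomycin at 37 °C in 5% CO2. About 2 × 10^3 cells per well, 12 h attachment, then test compound at 5–100 μM (from DMSO stock; 0.1% DMSO final) for 48 h. MTT absorbance read at 570 nm, with % cytotoxicity relative to the 0.1% DMSO control. Mean ± SEM, n = 3.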

rat liver TrxR = target: T2, rat liver TrxR (Rattus norvegicus, UniProt O89049); assay: TrxR inhibition assay in cell-free system; assay type: biochemical; conditions: for inhibition of TrxR: cell-free, rat liver TrxR
T2 sequence (O89049 1-499): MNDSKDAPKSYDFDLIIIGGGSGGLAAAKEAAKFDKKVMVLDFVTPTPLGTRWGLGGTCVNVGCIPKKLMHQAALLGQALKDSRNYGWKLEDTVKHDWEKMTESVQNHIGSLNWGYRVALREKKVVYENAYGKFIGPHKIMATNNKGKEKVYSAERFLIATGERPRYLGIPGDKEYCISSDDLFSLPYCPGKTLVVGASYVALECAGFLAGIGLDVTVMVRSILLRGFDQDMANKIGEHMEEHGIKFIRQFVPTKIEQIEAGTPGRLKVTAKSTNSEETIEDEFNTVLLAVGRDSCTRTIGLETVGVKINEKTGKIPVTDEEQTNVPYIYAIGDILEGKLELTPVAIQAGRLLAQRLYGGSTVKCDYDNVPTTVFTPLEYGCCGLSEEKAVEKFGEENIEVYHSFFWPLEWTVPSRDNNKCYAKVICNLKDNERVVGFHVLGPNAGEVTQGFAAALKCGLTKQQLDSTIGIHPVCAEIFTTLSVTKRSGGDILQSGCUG
Method in brief: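 Rat liver TrxR (50 nM) was preincubated at 37 °C for 30 min with 100 μM NADPH and test compound (5–100 μM) in 50 mM Tris–HCl, 1 mM EDTA, pH 7.4 (4% DMSO final). DTNB was then added and TNB formation followed at A412 for 5 min, against a no-enzyme blank and a compound blank. Activity is given as % of control. For reversibility, NADPH was varied 10–100 μM with compound fixed at 50 μM (Lineweaver–Burk).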

CHO cells [6] = assay: MTT cytotoxicity assay, CHO; assay type: cell-based, Chinese Hamster; conditions: read-out: IC50 (half maximal concentration to inhibit proliferation by 50%), 48 h
Method in brief: as §1

[7] = test system: glutathione S-transferase (GST); assay: GST activity level in MCF7 cells; assay type: cell-based, human; conditions: MCF7, 25 μM, 48 h
Method in brief: (§2)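 MCF7 cells were grown in DMEM with 10% FBS at 37 °C and 5% CO2, then exposed to 25 μM test compound (0.1% DMSO) for 48 h. Lysates were made in CelLytic M with protease inhibitor cocktail. About 100 μg protein was used for GSH, GSSG, GPx, GST and GR determinations, with protein measured by Bradford. Mean ± SEM, n = 3, versus DMSO control.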

[8] = test system: glutathione peroxidase (GPx); assay: GPx activity level in MCF7 cells; assay type: cell-based, human; conditions: MCF7, 25 μM, 48 h
Method in brief: as §2

Chemical stability [9] = assay type: physicochemical; conditions: 10 μM, cell culture medium with 10% FBS, 1% DMSO, 37 °C, in 2.5 h
MCF7 cells [10] = assay: Intracellular redox state: ratio of GSH and GSSG in MCF7 cells; assay type: cell-based, human; conditions: MCF7, 25 μM, 48 h
Method in brief: as §2

MCF7 cells [11] = assay: MTT cytotoxicity assay, MCF7; assay type: cell-based, human; conditions: read-out: IC50 (half maximal concentration to inhibit proliferation by 50%), 48 h
Method in brief: as §1

splenic lymphocytes = assay: MTT cytotoxicity assay, splenic lymphocytes; assay type: cell-based, BALB/c mice; conditions: read-out: IC50 (half maximal concentration to inhibit proliferation by 50%), 48 h
Method in brief: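 Splenic lymphocytes freshly isolated from BALB/c mice and kept in RPMI-1640 with FBS and antibiotics at 37 °C in 5% CO2. About 2 × 10^3 cells per well, 12 h, then test compound at 5–100 μM (0.1% DMSO final) for 48 h. MTT absorbance read at 570 nm, with % cytotoxicity relative to the DMSO control. Mean ± SEM, n = 3.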

Chemical stability [12] = assay type: physicochemical; conditions: 10 μM, phosphate buffer pH 7.4, 1% DMSO, 37 °C, within 1 h

percent inhibition in TrxR activity [5]: 58%
nature of TrxR inhibition (rat liver TrxR; NADPH competition experiment, Lineweaver–Burk): reversible inhibition
inhibition of TrxR (rat liver TrxR; 100 μM): 85–95%
inhibition of TrxR (rat liver TrxR; up to a concentration of 50 μM): 15–25%
Vmax (rat liver TrxR; compound 50 μM, NADPH 10–100 μM, unaffected versus control reaction): 1 nmol/min
degraded in culture medium (10% FBS) (Chemical stability [9]): ~30%
degraded in phosphate buffer (Chemical stability [12]): 65%
Substance: Hispolon [HS]
reduction in the ROS level compared to radiation control (CHO cells [1]): 40%
DNA damage parameters (TL, OTM) compared to radiation control (CHO cells [2]): significant decrease
mRNA expression of γ-GCL compared to control cells [3]: marginal increase
Nuclear division index (NDI) compared to radiation control (CHO cells [4]; 10 μM for 2 h): did not affect this much
reduction in radiation-induced micronuclei formation (CHO cells [4]; 7.5 μM): 20%
reduction in radiation-induced micronuclei formation (CHO cells [4]; 10 μM): 22%
reduction in radiation-induced micronuclei formation (CHO cells [4]; up to 5 μM): did not affect
toxicity in cells (cells): < 10%
IC50 (A549 cells): 68 µM
IC50 (CHO cells [6]): > 100 µM
inhibition of GST activity [7]: did not cause any significant change
inhibition of GPx activity [8]: did not cause any significant change
increase in GSH/GSSG (MCF7 cells [10]): did not cause any significant change
IC50 (MCF7 cells [11]): 42 µM
IC50 (splenic lymphocytes): > 100 µM
